Data set [1] is described as follows: Cytotoxicity against human NCI60 cells. Format: functional.
The nature of data set [2]: Cytotoxicity against human melanoma cells. Format: functional. As to conditions: Melanoma cell.
Data set [3] is described as follows: Inhibition of V-ATPase activity in bovine […] chromaffin granule membrane. Also noted: species or system Bos taurus.
For the next data set, the system named is COS-7. Briefly: Inhibition of V-ATPase activity in african green monkey COS7 cells assessed as increase in luminal pH of lysosomes at 1 uM after 5 hrs by fluorescent microscopy. The format is cell-based. The conditions noted are these: Chlorocebus aethiops. Summed up: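 COS-7 cells grown in DMEM with 10% FCS at 37 °C in 5% CO2 on poly-L-lysine coverslips overnight. Compound added at 1 µM final for 5 h at 37 °C. Cells then loaded 1 min with LysoSensor Green DND-189 (1 µM final) and washed with HBSS. Lysosomal fluorescence imaged by microscopy with a cooled CCD camera. Duplicate experiments.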

Data set [4] in a line: Cytotoxicity against african green monkey COS7 cells at 1 uM after 5 hrs by trypan blue exclusion test. The format is cell-based. As to conditions: chlorocebus aethiops, cos-7, 5 h. Summed up:
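COS-7 cells were cultured on poly-L-lysine coverslips and exposed to compound at 1 µM final for 5 h at 37 °C. Intact or treated cells were soaked in PBS with 0.3% trypan blue. Viability was judged by dye exclusion under bright-field and phase-contrast microscopy.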

Data set [5] can be described thus: Inhibition of proton transport activity of V-ATPase in pig adrenal chromaffin granule membrane by fluorescent quenching measurement. More on the design: species or system Sus scrofa. Summed up: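 Porcine adrenal chromaffin granule membranes (50 µg protein) in 0.3 M sucrose, 40 mM KCl, 5 mM tricine, pH 8.0, with ACMA and valinomycin, preincubated 10 min at 37 °C. Compound added in DMSO (0.1% final), 3 min at 37 °C. MgATP added for 2 min, then FCCP. ACMA fluorescence quenching read. Activity taken as % of DMSO control, in triplicate with SD. IC50 derived graphically from log-concentration plots.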

pIC50: −log10 of the molar value. Activity calls are given as the source filed them. The calls are words filed in the database; no cut-off is given here. Some results are limits rather than exact numbers.

In the case of `CC/C=C\C=C/C(=O)N/C=C/C[C@H]1C[C@@H](O)[C@@H](C)C/C=C/Cc2cccc(O)c2C(=O)O1` [SALICYLIHALAMIDE A], the values for the GI50 in data set [1] and in data set [2] were 15 nM and 7 nM, respectively. The pIC50 in data set [3] is 9.00; in data set [5] it was over 9.00. For the same molecule, the result in the data set on COS-7 was Active. Besides, the Activity result in data set [4] is “Non-toxic”.

`CC/C=C\C=C/C(=O)N/C=C/C[C@H]1C[C@@H](O)[C@@H](C)C/C=C/Cc2ccc(F)c(O)c2C(=O)O1` [4-19F-SALICYLIHALAMIDE A]: the outcome with COS-7 was Active. This molecule also gave a pIC50 in data set [5] of 8.70.

As to `CC/C=C\C=C/C(=O)N/C=C\C[C@H]1C[C@@H](O)[C@@H](C)C/C=C/Cc2ccc(F)c(O)c2C(=O)O1` [4-19F-SALICYLIHALAMIDE B], the outcome with COS-7 was Active. The molecule further had a pIC50 in data set [5] of 8.00.

For `CC/C=C\C=C/C(=O)N/C=C\C[C@H]1C[C@@H](O)[C@@H](C)C/C=C/Cc2cccc(O)c2C(=O)O1` [SALICYLIHALAMIDE B], the outcome in the data set on COS-7 was Active. Moreover, the Activity entry in data set [4] was “Non-toxic”. Besides, in data set [5], the pIC50 was 7.52.

One may read the GI50 as the concentration giving 50% growth inhibition. In general, pIC50 refers to the negative decadic logarithm of the IC50, by convention in mol/L.

The values above are taken from ChEMBL document CHEMBL1143310, “Design, synthesis, and biological evaluation of fluorinated analogues of salicylihalamide” (J Med Chem, 2009).
